Screening results deposited in PubChem BioAssay by several laboratories.
Many of the other results were omitted from the sample, so hits are more common in it than they were.
PKD1 kinase inh: blocks activity of human protein kinase D1; Q15139; PKD1 kinase fluorescence polarization assay; inhibition, % (test concentration not listed); 200,000 tested, 0.056% active; AID 797
Lmaj promast: inhibitors of Leishmania major promastigote growth. 200,000 tested, 9% active. Leishmania major promastigotes, resazurin fluorescence viability. AID 1063. inhibition, % at 10 µM;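 also: promastigotes grown with compound for 44 hours at 28 °C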
ABCB1 block: blocks JC-1 efflux by human ABCB1 transporter | CCRF-Adr cells, flow cytometry | 190,000 tested, 0.067% active | inhibition, % at 6.6 µM | P08183; in the data active = inhibition above about 40%;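 also: 0% = vehicle and 100% = reference inhibitor; higher value means more JC-1 retained so stronger ABCB1 efflux block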
GSH bead fluor: compound fluoresces at 488/530 nm on GSH beads. GSH beads flow cytometry, compound fluorescence 488/530 nm; hits give high values. fluorescence (KMESF) at 10 µM. 190,000 tested, 0.25% active; in the data active = fluorescence above about 89;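 also: glutathione beads carrying GST-tagged Bcl family fusion proteins plus one bare bead set; values are compound well signal with DMSO vehicle wells as background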
ABCG2 block: blocks JC-1 efflux by human ABCG2 transporter; Q9UNQ0; IgMXP3 cells, flow cytometry; inhibition, % at 6.6 µM; 190,000 tested, 0.1% active; AID 1325;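 active = inhibition above 80%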;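 also: 0% = DMSO and 100% = nicardipine control wells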
Target sequence (Q9UNQ0 whole entry, looked up): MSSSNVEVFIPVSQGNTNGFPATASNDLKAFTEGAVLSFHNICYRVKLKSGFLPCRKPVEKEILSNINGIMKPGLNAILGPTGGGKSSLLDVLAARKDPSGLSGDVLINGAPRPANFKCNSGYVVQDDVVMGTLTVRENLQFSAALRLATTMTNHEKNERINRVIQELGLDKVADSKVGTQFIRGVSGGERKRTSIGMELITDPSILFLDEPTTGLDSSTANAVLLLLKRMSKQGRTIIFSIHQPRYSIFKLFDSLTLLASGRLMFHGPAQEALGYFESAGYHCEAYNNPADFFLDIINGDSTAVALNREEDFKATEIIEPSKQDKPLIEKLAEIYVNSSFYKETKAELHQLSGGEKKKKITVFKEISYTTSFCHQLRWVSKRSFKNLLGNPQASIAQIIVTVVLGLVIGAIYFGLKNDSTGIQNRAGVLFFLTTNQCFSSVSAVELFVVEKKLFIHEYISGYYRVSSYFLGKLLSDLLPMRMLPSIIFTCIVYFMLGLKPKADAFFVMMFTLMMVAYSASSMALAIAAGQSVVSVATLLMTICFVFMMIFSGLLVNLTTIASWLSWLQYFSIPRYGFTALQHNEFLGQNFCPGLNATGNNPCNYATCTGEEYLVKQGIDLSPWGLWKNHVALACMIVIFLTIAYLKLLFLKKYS
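Test system: IgMXP3 (ABCG2) plus far-red-tagged CCRF-Adr (ABCB1) cells / Amount: 3 million cells/mL in well / Reagent: JC-1 transporter substrate / Timing: 10 min compound exposure, 25 °C / Signal: flow cytometry, 530 nm JC-1 signal / Read-out: percent efflux inhibition, scaled nicardipine 100% to DMSO 0% / Benchmarks: nicardipine as high control, DMSO as low control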
Avidin bead fluor: avidin bead compound fluorescence profile; Avidin beads, compound fluorescence 488/530 nm, flow cytometry; hits give high values; fluorescence (KMESF) at 10 µM; 220,000 tested, 0.38% active; AID 1775; in the data active = fluorescence above about 47
Active calls of the source: *; x = no result given. Rule as the data show it, unless noted: active = inhibition above about 50%; inactive = the rest.

SMILES | PKD1 kinase inh | Lmaj promast | ABCB1 block | GSH bead fluor | ABCG2 block | Avidin bead fluor
Cc1ccc(-c2c[n+](Cc3ccc(Cl)c(Cl)c3)c3n2CCC3)cc1 | -14 | 100* | 1 | 11 | 1 | 11
CCOc1ccc(/C(O)=C2\C(=O)C(=O)N(c3cc(C)on3)C2c2ccccc2OC)cc1 (stereo not given) | -1 | -8 | 0 | 15 | 7 | 76*
CCCCNc1nnc(SCC(=O)c2c[nH]c3ccccc23)s1 | -10 | 67* | 0 | 7 | 10 | 15
O=C(Nc1ccc(OCC(=O)N2CCC(Cc3ccccc3)CC2)cc1)c1ccco1 | 5 | 51* | 0 | 13 | 29 | 6
Cn1c(=O)c2ncn(CC(=O)N/N=C/c3ccco3)c2n(C)c1=O | -1 | -3 | 0 | 9 | 0 | 9
CSc1cccc(NC(=S)N(CCCN2CCCC2)Cc2cccn2Cc2ccc(Cl)cc2)c1 | -1 | 101* | 1 | 14 | 2 | 18
CCOC(=O)c1cnc2ccc(OCC)cc2c1N(C)Cc1ccccc1 | -4 | 98* | 3 | 9 | 10 | 12
O=C(C1CCN(S(=O)(=O)N2CCC3(CC2)OCCO3)CC1)N1CCN(Cc2ccccc2)CC1 | -6 | -8 | 1 | 26 | 1 | 133*
Cc1ccc(Cn2cnc3ccccc32)cc1 | -1 | 78* | 1 | 6 | 1 | 5
COc1ccc(-n2c(N3CCN(C)CC3)nc3sc4c(c3c2=O)CCCCC4)cc1 | 3 | 100* | 6 | 27 | 15 | 24
O=C(/C=C/c1ccccc1)Oc1cccc2cccnc12 | x | x | x | x | x | 2
Cc1nn(-c2ccccc2)c(Cl)c1CN(C(=O)CCl)c1ccc(Cl)cc1 | -4 | 100* | 1 | 10 | 1 | 13
Cc1ccc(NC(=S)N(C)Cc2cn(C)c3ccccc23)cc1 | -6 | 63* | 1 | 5 | 4 | 11
O=C(NCc1ccccn1)C(C(=O)c1ccc(F)cc1)n1ccccc1=O (stereo not given) | -6 | -5 | 0 | 18 | 1 | 56*
Cc1ccccc1OCCCN1CCCC1 | -9 | 41 | 0 | 24 | 1 | 6
O=C(NCCSc1ccccc1)c1ccc(Br)cc1 | -3 | -5 | 0 | 18 | 9 | 16
Cc1cc(C)nc(NC2=NCC(=O)N2c2ccccc2)n1 | -5 | 2 | 0 | 29 | 14 | 20
Cc1cc(C)c(OCCOCCN2CCNCC2)c(C)c1 | 2 | 15 | -7 | 11 | -5 | 10
COC(=O)C(NC(=O)COc1ccccc1)(Nc1nc2c(s1)CCCC2)C(F)(F)F (stereo not given) | 0 | 65* | 1 | 52 | 3 | 8
COc1ccccc1N1CCN(C(=O)c2cc3n(n2)C(C(F)(F)F)CC(c2ccco2)N3)CC1 (stereo not given) | -2 | 40 | 1 | 8 | 3 | 7
Oc1ccc2ccccc2c1CN1CCN(c2ccccc2)CC1 | -9 | -7 | 0 | 12 | -1 | 15
COc1ccc(/C=C/C(=O)c2nc3ccccc3n2CC(=O)c2ccc(OC)cc2)cc1 | -4 | 75* | 3 | 31 | 27 | 22
COc1ccc(-n2cc(CNCCCN3CCCC3=O)c(-c3ccccc3Cl)n2)cc1 | -7 | 7 | 4 | 9 | 2 | 3
CC(=O)Nc1ccc(NC(=O)C(C)Oc2ccc(Cl)cc2Cl)cc1 (stereo not given) | 0 | 57* | -1 | 9 | 10 | 8
CCOC(=O)N/N=C/c1c(F)c(F)c(F)c(F)c1F | -11 | 65* | 0 | 6 | 4 | 12
SMILES | PKD1 kinase inh | Lmaj promast | ABCB1 block | GSH bead fluor | ABCG2 block | Avidin bead fluor
Cc1ccc2cc(C#N)c(NCCNC(=S)NCCCN(C)C)nc2c1C | 5 | 100* | -1 | 19 | 5 | 11
CCOC(=O)c1c(NC(=O)N/N=C/c2ccccc2OCC)sc(C(C)=O)c1C | 6 | -2 | 0 | 447* | 0 | 5
O=C(OCc1nc2ccccc2s1)[C@@H]1CCCN1S(=O)(=O)c1ccccc1F | -6 | -4 | 1 | 13 | 2 | 9
CC(=O)Nc1ccc(C(=O)N/N=C/c2ccccc2OCc2ccccc2)cc1 | -9 | -1 | 0 | 18 | 1 | 4
C=CCNC(=O)c1ccc(-n2cccc2)cc1 | -2 | -10 | 1 | 11 | 9 | 9
CS(=O)(=O)N1CCC(C(=O)N2CCN(C(c3ccccc3)c3ccccc3)CC2)CC1 | -1 | 67* | 0 | 22 | 0 | 10
CN(Cc1ccccc1)C(=S)NC(=O)c1ccccc1 | 1 | -8 | 2 | 11 | 19 | 11
COc1ccc(N2CCN(CCCNC(=O)c3cc4sccc4n3C)CC2)cc1 | -4 | 81* | 2 | 16 | 5 | 23
Cc1ccc2cc(CN(Cc3nnnn3C3CCCCC3)CC3CCCO3)c(=O)[nH]c2c1 (stereo not given) | -3 | 94* | 3 | 54 | 9 | 11
COc1ccc(C(=O)OCC(=O)NC(=O)NC2CCCC2)c(O)c1 | -2 | 2 | 2 | 15 | 19 | 13
O=C(NC1CCCCC1)Nn1c(-c2ccccc2)nc2ccccc2c1=O | 9 | -3 | 0 | 12 | -1 | 14
N=c1n(Cc2ccc(Cl)cc2)c2ccccc2n1CC(O)COc1ccccc1 (stereo not given) | 9 | 100* | 1 | 18 | 2 | 6
CC(C)C(=O)Nc1nnc(CCc2nnc(NC(=O)C(C)C)s2)s1 | -3 | -5 | 1 | 23 | 9 | 28
Cc1cccc(CN2CCCC(C(=O)N3CCc4ccccc4C3)C2)c1 (stereo not given) | 2 | 95* | 5 | 15 | 5 | 4
CC1Cc2ccccc2N1C(=O)C1CCCCN1S(=O)(=O)c1ccccc1 (stereo not given) | -12 | 3 | 1 | 12 | 5 | 18
CC1=Nc2ccccc2/C1=C\c1nc(-c2ccccc2)oc1O | -4 | -1 | 1 | 69 | 2 | 9
CC1CCc2nc(/C(C#N)=C/c3ccncc3)sc2C1 (stereo not given) | 0 | 53* | 0 | 16 | 20 | 9
CCn1nnnc1SCC(=O)NC1CCCC1 | -10 | -5 | 1 | 14 | 3 | 7
COc1ccccc1C1(O)CCN(CC(=O)Nc2nc(-c3ccccc3)cs2)CC1 | -8 | 10 | 0 | 13 | 0 | 12
COC(=O)c1cc(COC(=O)c2cccnc2SC)oc1C | -1 | -8 | 2 | 16 | 24 | 12
Cc1cc(=O)[nH]c2ccccc12 | -3 | -2 | 0 | 20 | 1 | 34
Cc1ccccc1NC(=S)N(Cc1cccnc1)Cc1ccccc1Cl | 4 | 92* | 2 | 17 | 4 | 18
CC(=S)/C=C1\Sc2ccccc2N1C | -11 | 99* | -1 | 29 | -7 | 9
